Data set [1] can be described thus: Drug hydrolysis in Wistar rat duodenal S9 fraction in presence of 1 mM CES inhibitor BNPP. The data set is classed as ADME, Duodenum. In short, it runs like this:
(§1)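 Duodenal or jejunal mucosa from fasted rats homogenized in 50 mM HEPES (pH 7.4) with 1.15% KCl; S9 is the 9000 g supernatant. S9 pre-incubated 5 min at 37°C, then drug added at 10–500 µM final (1% DMSO). Run for 20 min, stopped with acetonitrile, temocaprilat formed measured by HPLC. Km and Vmax from Michaelis–Menten nonlinear fit. Inhibitor (1 mM BNPP) pre-incubated 5 min. Results as % of control.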

Data set [2] has as its system Jejunum. In words: Drug uptake in Wistar rat jejunum pre-perfused with 400 uM CES inhibitor BNPP assessed as rate of drug appearance at 100 uM at pH 5.4 by in-situ single-pass perfusion method. The following applies: in vivo, pH 5.4, 100 µM. The format is ADME, tissue-based. In short, it runs like this: (§2)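 Same in situ jejunal single-pass perfusion, with carboxylesterase blocked by pre-perfusing the lumen with 400 µM BNPP for 40 min. Then 100 µM drug in luminal phosphate buffer (pH 5.4 or 6.4) at 0.2 ml/min. Vascular Krebs–Henseleit (pH 7.4) at 2.5 ml/min. Luminal, vascular and tissue levels measured by HPLC. Rates are luminal disappearance and appearance in lumen or mesenteric vein. Mean ± S.D., n = 3.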

In data set [3] the test system is Jejunum. The experiment in a line: Drug uptake in Wistar rat jejunum pre-perfused with 400 uM CES inhibitor BNPP assessed as rate of temocaprilat disappearance at 100 uM at pH 5.4 by in-situ single-pass perfusion method. The data set is classed as ADME, tissue-based. The following applies: in vivo, pH 5.4, 100 µM. In short, it runs like this: as §2
Data set [4] relates to Jejunum. In words: Drug uptake in Wistar rat jejunum pre-perfused with 400 uM CES inhibitor BNPP assessed as rate of temocaprilat appearance at 100 uM at pH 5.4 by in-situ single-pass perfusion method. To be noted: in vivo, pH 5.4, 100 µM. The data set is classed as ADME, tissue-based. In short, it runs like this: as §2
The test system of data set [5] is Jejunum. In words: Apparent hydrolytic clearance in Wistar rat jejunum pre-perfused with 400 uM CES inhibitor BNPP at 100 uM at pH 5.4 by in-situ single-pass perfusion method. The data set is classed as ADME, tissue-based. The following applies: in vivo, pH 5.4, 100 µM. In a few lines:
as §2

Data set [6] relates to Jejunum. In words: Apparent absorption clearance in Wistar rat jejunum pre-perfused with 400 uM CES inhibitor BNPP at 100 uM at pH 5.4 by in-situ single-pass perfusion method. The data set is classed as ADME, tissue-based. The following applies: in vivo, pH 5.4, 100 µM. In a few lines: as §2
Data set [7] in a line: Permeability in Wistar rat jejunum at 100 uM at pH 6.4 by in-situ single-pass perfusion method. The following applies: other: in-situ single-pass perfusion of the jejunum, read-out: Peff (converted). The format is ADME, tissue-based. In a few lines: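 Rats fasted 18–24 h and anesthetized with intraperitoneal pentobarbital. Jejunal loop perfused at 0.2 ml/min with phosphate buffer (pH 5.4, 6.4 or 7.4) containing 100 μM drug and FD-4 (0.1 mg/ml). Vascular perfusate was Krebs–Henseleit bicarbonate buffer (pH 7.4) at 2.5 ml/min, segment kept at 37°C. Drug and metabolite measured by HPLC (UV 258 nm). Peff normalized to 10 cm intestine; mean ± S.D., n = 3–6.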

For data set [8], the system named is Jejunum. The experiment in a line: Apparent hydrolytic clearance in Wistar rat jejunum at 100 uM at pH 7.4 by in-situ single-pass perfusion method. The data set is classed as ADME, tissue-based. To be noted: in vivo. In short, it runs like this: (§3)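 Rats fasted 18–24 h, anesthetized with intraperitoneal pentobarbital. Isolated cannulated jejunal segment kept at 37°C in Krebs–Henseleit buffer with 3% BSA and 10 mM glucose. Vascular perfusion with Krebs–Henseleit (pH 7.4) at 2.5 ml/min. Lumen perfused at 0.2 ml/min with phosphate buffer (pH 5.4, 6.4 or 7.4) containing 100 µM drug plus FD-4. Luminal and vascular samples assayed by HPLC (UV 258 nm). Parameters normalized to 10 cm intestine. Mean ± S.D., n = 3–6.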

The test system of data set [9] is Jejunum. In words: Intracellular drug level in Wistar rat jejunum assessed as temocaprilat level pre-perfused with 400 uM CES inhibitor BNPP at 100 uM at pH 5.4 by in-situ single-pass perfusion method. The format is ADME, tissue-based. The following applies: in vivo, pH 5.4, 100 µM. In a few lines: as §2
The subject of data set [10] is Jejunum. The experiment in a line: Drug uptake in Wistar rat jejunum pre-perfused with 400 uM CES inhibitor BNPP assessed as rate of temocaprilat appearance at 100 uM at pH 6.4 by in-situ single-pass perfusion method. The following applies: in vivo, pH 6.4, 100 µM. The data set is classed as ADME. In short, it runs like this: as §2
Data set [11] deals with Jejunum. In words: Apparent hydrolytic clearance in Wistar rat jejunum pre-perfused with 400 uM CES inhibitor BNPP at 100 uM at pH 6.4 by in-situ single-pass perfusion method. The format is ADME, tissue-based. The following applies: in vivo, pH 6.4, 100 µM. In short, it runs like this:
as §2

Data set [12] relates to Jejunum. The experiment in a line: Intracellular drug level in Wistar rat jejunum pre-perfused with 400 uM CES inhibitor BNPP at 100 uM at pH 6.4 by in-situ single-pass perfusion method. The format is ADME, tissue-based. To be noted: in vivo, pH 6.4, 100 µM. In a few lines: as §2
The test system of data set [13] is Jejunum. In words: Intracellular drug level in Wistar rat jejunum assessed as temocaprilat level pre-perfused with 400 uM CES inhibitor BNPP at 100 uM at pH 6.4 by in-situ single-pass perfusion method. The following applies: in vivo, pH 6.4, 100 µM. The data set is classed as ADME, tissue-based. In a few lines:
as §2

The subject of data set [14] is Jejunum. The experiment in a line: Drug hydrolysis in intact Wistar rat jejunum mucosal homogenate at 500 uM assessed per mg protein in presence of 100 uM CES inhibitor BNPP. The format is ADME, tissue-based. To be noted: tissue homogenate. In short, it runs like this:
(§4)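 Jejunal mucosal homogenate or S9 (HEPES pH 7.4/KCl) taken from intact jejunum, or after 40 min perfusion with or without 400 µM BNPP. Protein at 400 µg/ml incubated at 37°C with 500 µM drug. Added BNPP (100 or 1000 µM) pre-incubated 5 min. Temocaprilat formed measured by HPLC and given as nmol/min/mg protein and % of control. Mean ± S.D., n = 4.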

Data set [15] in a line: Drug hydrolysis in intact Wistar rat jejunal S9 fraction at 500 uM assessed per mg protein in presence of 100 uM CES inhibitor BNPP. To be noted: s9, 500 µM. The data set is classed as ADME, Jejunum. In short, it runs like this: as §4
Data set [16] in a line: Drug hydrolysis in intact Wistar rat jejunal S9 fraction at 500 uM assessed per mg protein in presence of 1000 uM CES inhibitor BNPP. The data set is classed as ADME, Jejunum. To be noted: s9, 500 µM. In short, it runs like this: as §4
For data set [17], the system named is Jejunum. The experiment in a line: Drug hydrolysis in perfused Wistar rat jejunum mucosal homogenate at 500 uM assessed per mg protein in presence of 400 uM CES inhibitor BNPP. The format is ADME, tissue-based. The following applies: tissue homogenate. In short, it runs like this:
as §4

A short description of data set [18]: Drug hydrolysis in perfused Wistar rat jejunal S9 fraction at 500 uM assessed per mg protein in presence of 400 uM CES inhibitor BNPP. The format is ADME, Jejunum. The following applies: s9, 500 µM. In a few lines: as §4
Data set [19] in a line: Partition coefficient, log P between n-octanol and phosphate buffer at pH 7.4. The data set is classed as physicochemical.
For data set [20], the system named is Jejunum. The experiment in a line: Intracellular drug level in Wistar rat jejunum at 100 uM at pH 5.4 by in-situ single-pass perfusion method. The format is ADME, tissue-based. The following applies: in vivo. In a few lines:
as §3

In data set [21] the test system is Jejunum. The experiment in a line: Intracellular drug level in Wistar rat jejunum treated with Temocaprilat at 100 uM at pH 5.4 by in-situ single-pass perfusion method. The data set is classed as ADME, tissue-based. The following applies: in vivo, pH 5.4, 100 µM.
Data set [22] relates to Jejunum. In words: Drug uptake in Wistar rat jejunum mesenteric vein assessed as rate of drug appearance at 100 uM by in-situ single-pass perfusion method. To be noted: in vivo. The data set is classed as ADME, tissue-based. In a few lines:
as §3

A short description of data set [23]: Drug hydrolysis in Wistar rat duodenal S9 fraction assessed as rate of hydrolysis per mg protein. The format is ADME, Duodenum. In short, it runs like this: as §1
Data set [24] can be described thus: Drug hydrolysis in Wistar rat jejunal S9 fraction assessed as rate of hydrolysis per mg protein. The format is ADME, Jejunum. In short, it runs like this:
as §1

Usually logD stands for the decadic logarithm of the distribution of all forms, ionised or not, between an organic phase and buffer at a given pH. Low readings indicate lower lipophilicity, high ones higher lipophilicity. Usually Vmax stands for the top rate of the reaction or transport when substrate is in excess. `CCOC(=O)[C@H](CCc1ccccc1)N[C@H]1CS[C@H](c2cccs2)CN(CC(=O)O)C1=O` [TEMOCAPRIL]: in data set [1], the Stability result was “Stable”. Further, the CL in [2] is 0.862 nmol/min; in data set [3], 1.01 nmol/min; in data set [4] it was 1.01 nmol/min; in data set [5], 24.9 µL/min; in data set [8] it was 43.2 µL/min; in data set [10], 0.604 nmol/min. Moreover, the CL in data set [11] was determined as 19.5 µL/min. For the same molecule, in [6], the “CL(app)” value was determined as 10.6 µL/min. For the same molecule, the Papp at 100 µM in data set [7] was 57.2 ×10⁻⁶ cm/s. Moreover, the Drug uptake in data set [9] is 17 nmol/g; in data set [12], 15.4 nmol/g; in data set [13] it was 14.6 nmol/g; in [20], 5.46 nmol/g; in data set [21] it was 34.2 nmol/g; in data set [22], 0.147 nmol/min. The Drug degradation in data set [14] was found to be 2.23 nmol/min; in [15] it was 1.13 nmol/min; in data set [16], 0.488 nmol/min; in data set [17] it was 2.05 nmol/min; in [18], 0.625 nmol/min. Moreover, the logD in [19] was found to be 0.1. Moreover, the Vmax is 5.2 nmol/min/mg in data set [23] and 5.11 nmol/min/mg in [24].

Values taken from ChEMBL document CHEMBL3526140, “Prediction of human intestinal absorption of the prodrug temocapril by in situ single-pass perfusion using rat intestine with modified hydrolase activity” (Drug Metab Dispos, 2011).
